Experiments:
[1] = test system: MDA-MB-231 cells; experiment: SRB cytotoxicity assay, MDA-MB-231; assay type: cell-based, human
[2] = test system: MCF-7 cells; experiment: SRB cytotoxicity assay, MCF-7; assay type: cell-based, human
[3] = test system: 4T1 cells; experiment: SRB cytotoxicity assay, 4T1; assay type: cell-based, murine; settings: Mus musculus, 4T1, 48 h, read-out: Average cell death (%) 4T1
Procedure, shortened: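 Single-dose screen: cells in DMEM/10% FBS at 37 °C, 5% CO2, seeded at 3000 per well, attached 24 h, then exposed to test compound at 25 μM final for 48 h. Fixed in cold 10% TCA, 1 h, 4 °C; stained 0.057% SRB, 30 min, dark, room temperature; rinsed with 1% acetic acid; dye solubilised in Tris base pH 10.5; absorbance 510 nm; percent cell death.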

[4] = test system: MDA-MB-231 cells; experiment: 3D spheroid; assay type: cell-based, human; settings: MDA-MB-231, methylcellulose, 8 days
Procedure, shortened: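 Single-cell suspensions in 1.5% methylcellulose/DMEM with 20% FBS were seeded at 1 × 10^5 cells per well over a 1% agarose–DMEM base for non-adherent growth. Cells were treated with test compound (0.5, 1, 2 μM) or doxorubicin and incubated 8 days. Spheres (≥20 cells) were imaged by fluorescence microscopy and counted per microscopic field.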

[5] = test system: BCL-2 and Survivin expression in MDA-MB-231 cells; experiment: Gene expression analysis by RT-qPCR; assay type: cell-based, human
Procedure, shortened: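 Cells were treated 48 h with varying test compound concentrations, then total RNA was extracted and checked spectrophotometrically. 2 μg RNA was reverse-transcribed to cDNA. BCL2 and Survivin transcripts were measured by RT-qPCR and quantified by the 2−ΔΔCt method against β2-microglobulin as reference gene.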

[6] = Homo sapiens, MDA-MB-231, 48 h, read-out: Average cell death (%) MDA-MB-231
[7] = Homo sapiens, MCF7, 48 h, read-out: Average cell death (%) MCF-7

Q: `COc1ccc(C(=O)c2c(-c3ccccc3)n(CCc3ccccc3)c(=O)c3c2c2ccccc2n3C)cc1` [10b, 4-(4-Methoxybenzoyl)-9-methyl-2-phenethyl-3-phenyl-2,9-dihydro-1H-pyrido[3,4-b]indol-1-one] was tested. Which cytotoxicity at 25 µM [1, 6] did it give?
A: Its cytotoxicity at 25 µM is 2.64 ± 0.7%.

Q: And the cytotoxicity at 25 µM [2, 7]?
A: Its cytotoxicity at 25 µM is 10.1 ± 2.2%.

Q: What about the cytotoxicity at 25 µM [3] of the same compound?
A: The cytotoxicity at 25 µM was 49.9 ± 3.23%.

Q: How did the cytotoxicity at 25 µM [1, 6] turn out when `Cn1c2ccccc2c2c(C(=O)c3ccccc3)c(-c3ccccc3)n(CCc3ccccc3)c(=O)c21` [10a, 4-Benzoyl-9-methyl-2-phenethyl-3-phenyl-2,9-dihydro-1H-pyrido[3,4-b]indol-1-one] was run?
A: The cytotoxicity at 25 µM was 3.66 ± 0.31%.

Q: What about the cytotoxicity at 25 µM [2, 7] of the same compound?
A: The cytotoxicity at 25 µM was 1.67 ± 0.3%.

Q: What about the cytotoxicity at 25 µM [3] of the same compound?
A: Its cytotoxicity at 25 µM is 46.6 ± 2.18%.

Q: Which cytotoxicity at 25 µM [1, 6] does the source give for `CCCCn1c(-c2ccccc2)c(C(=O)c2ccc(OC)cc2)c2c3ccccc3n(C)c2c1=O` [11b, 2-Butyl-4-(4-methoxybenzoyl)-9-methyl-3-phenyl-2,9-dihydro-1H-pyrido[3,4-b]indol-1-one] here?
A: The cytotoxicity at 25 µM was 30.3 ± 1.2%.

Q: How did the cytotoxicity at 25 µM [1, 6] turn out when `Cc1ccc(C(=O)c2c(-c3ccccc3)n(-c3nc4ccccc4s3)c(=O)c3c2c2ccccc2n3C)cc1` [12c, 2-(Benzo[d]thiazol-2-yl)-9-methyl-4-(4-methylbenzoyl)-3-phenyl-2,9-dihydro-1H-pyrido[3,4-b]indol-1-one] was run?
A: The cytotoxicity at 25 µM was 31.3 ± 4%.

Q: What does the source list for `COc1ccc(C(=O)c2c(-c3ccccc3)n(Cc3ccccc3)c(=O)c3c2c2ccccc2n3C)cc1` [9b, 2-Benzyl-4-(4-methoxybenzoyl)-9-methyl-3-phenyl-2,9-dihydro-1H-pyrido[3,4-b]indol-1-one]?
A: cytotoxicity at 25 µM [1, 6]: 20.2 ± 2.16%; cytotoxicity at 25 µM [2, 7]: 18.3 ± 3.05%; cytotoxicity at 25 µM [3]: 39.8 ± 4.02%

Q: For `Cn1c2ccccc2c2c(C(=O)c3ccc(C(F)(F)F)cc3)c(-c3ccccc3)n(-c3nc4ccccc4s3)c(=O)c21` [12d, 2-(Benzo[d]thiazol-2-yl)-9-methyl-3-phenyl-4-(4-(trifluoromethyl)benzoyl)-2,9-dihydro-1H-pyrido[3,4-b]indol-1-one], which cytotoxicity at 25 µM [1, 6] is on record?
A: Its cytotoxicity at 25 µM is 24.5 ± 2.7%.

Q: How did the cytotoxicity at 25 µM [1, 6] turn out when `COc1ccc(C(=O)c2c(-c3ccccc3)n(-c3nc4ccccc4s3)c(=O)c3c2c2ccccc2n3C)cc1` [12b, 2-(Benzo[d]thiazol-2-yl)-4-(4-methoxybenzoyl)-9-methyl-3-phenyl-2,9-dihydro-1H-pyrido[3,4-b]indol-1-one] was run?
A: The cytotoxicity at 25 µM was 4.08 ± 1.1%.

Q: For `COc1cccc2c1C(=O)c1c(O)c3c(c(O)c1C2=O)C[C@@](O)(C(=O)CO)C[C@@H]3O[C@H]1C[C@H](N)[C@H](O)[C@H](C)O1` [Doxorubicin, reference compound], which Sphere formation [4] is on record?
A: The Sphere formation was “completely abrogated sphere formation”.

Q: And the cytotoxicity at 5 µM [1, 6]?
A: The cytotoxicity at 5 µM was 80 ± 3.3%.

Q: And the “Expression of BCL-2” value [5]?
A: Its value is “markedly reduced”.

Q: What about the “Expression of Survivin” value [5] of the same compound?
A: The value was “markedly reduced”.

Q: What about the cytotoxicity at 5 µM [2, 7] of the same compound?
A: The cytotoxicity at 5 µM was 85 ± 5.3%.

Q: With `CCCCn1c(-c2ccccc2)c(C(=O)c2ccc(C(F)(F)F)cc2)c2c3ccccc3n(C)c2c1=O` [11d, 2-Butyl-9-methyl-3-phenyl-4-(4-(trifluoromethyl)benzoyl)-2,9-dihydro-1H-pyrido[3,4-b]indol-1-one] as the compound, how does the cytotoxicity at 25 µM [1, 6] read?
A: Its cytotoxicity at 25 µM is 14.7 ± 2.9%.

Q: With `Cn1c2ccccc2c2c(C(=O)c3ccc(F)cc3)c(-c3ccccc3)n(CCc3ccccc3)c(=O)c21` [10e, 4-(4-Fluorobenzoyl)-9-methyl-2-phenethyl-3-phenyl-2,9-dihydro-1H-pyrido[3,4-b]indol-1-one] as the compound, how does the cytotoxicity at 25 µM [1, 6] read?
A: Its cytotoxicity at 25 µM is 4 ± 0.41%.

Q: And the cytotoxicity at 25 µM [2, 7]?
A: Its cytotoxicity at 25 µM is 8.92 ± 0.8%.

Q: What about the cytotoxicity at 25 µM [3] of the same compound?
A: The cytotoxicity at 25 µM was 13.5 ± 1.16%.

Q: How did the cytotoxicity at 25 µM [1, 6] turn out when `Cn1c2ccccc2c2c(C(=O)c3ccc(C(F)(F)F)cc3)c(-c3ccccc3)n(CCc3ccccc3)c(=O)c21` [10d, 9-Methyl-2-phenethyl-3-phenyl-4-(4-(trifluoromethyl)benzoyl)-2,9-dihydro-1H-pyrido[3,4-b]indol-1-one] was run?
A: The cytotoxicity at 25 µM was 11.5 ± 0.95%.

Q: What about the cytotoxicity at 25 µM [2, 7] of the same compound?
A: The cytotoxicity at 25 µM was 9.32 ± 1%.

Q: What about the cytotoxicity at 25 µM [3] of the same compound?
A: The cytotoxicity at 25 µM was 22 ± 2.05%.

Q: Which “Average cell death (%) MDA-MB-231” value ([1]; at 100 μM, SRB assay) does the source give for `N.N.[Cl][Pt][Cl]` [Cisplatin, reference compound] here?
A: The value was 75 ± 4.3%.

Q: What about the “Average cell death (%) MCF-7” value ([2]; at 100 μM, SRB assay) of the same compound?
A: The value was 80 ± 6.2%.

Q: How did the cytotoxicity at 25 µM [1, 6] turn out when `Cn1c2ccccc2c2c(C(=O)c3ccc(F)cc3)c(-c3ccccc3)n(-c3nc4ccccc4s3)c(=O)c21` [12e, 2-(Benzo[d]thiazol-2-yl)-4-(4-fluorobenzoyl)-9-methyl-3-phenyl-2,9-dihydro-1H-pyrido[3,4-b]indol-1-one] was run?
A: Its cytotoxicity at 25 µM is 34.9 ± 1.7%.

Q: Which cytotoxicity at 25 µM [1, 6] does the source give for `CCCCn1c(-c2ccccc2)c(C(=O)c2ccccc2)c2c3ccccc3n(C)c2c1=O` [11a, 4-Benzoyl-2-butyl-9-methyl-3-phenyl-2,9-dihydro-1H-pyrido[3,4-b]indol-1-one] here?
A: The cytotoxicity at 25 µM was 36.6 ± 3.2%.

Q: How did the cytotoxicity at 25 µM [1, 6] turn out when `Cn1c2ccccc2c2c(C(=O)c3ccccc3)c(-c3ccccc3)n(Cc3ccccc3)c(=O)c21` [9a, 4-Benzoyl-2-benzyl-9-methyl-3-phenyl-2,9-dihydro-1H-pyrido[3,4-b]indol-1-one] was run?
A: Its cytotoxicity at 25 µM is 32.8 ± 3.16%.

Q: And the cytotoxicity at 25 µM [2, 7]?
A: The cytotoxicity at 25 µM was 9.16 ± 2.08%.

Q: And the cytotoxicity at 25 µM [3]?
A: Its cytotoxicity at 25 µM is 47.8 ± 3.32%.

Q: Which results are given for `Cc1ccc(C(=O)c2c(-c3ccccc3)n(CCc3ccccc3)c(=O)c3c2c2ccccc2n3C)cc1` [10c, 9-Methyl-4-(4-methylbenzoyl)-2-phenethyl-3-phenyl-2,9-dihydro-1H-pyrido[3,4-b]indol-1-one]?
A: cytotoxicity at 25 µM [1, 6]: 15.6 ± 1.15%; cytotoxicity at 25 µM [2, 7]: 26.2 ± 4.15%; cytotoxicity at 25 µM [3]: 60.5 ± 3.07%

Q: Which cytotoxicity at 25 µM [1, 6] does the source give for `Cn1c2ccccc2c2c(C(=O)c3ccc(F)cc3)c(-c3ccccc3)n(Cc3ccccc3)c(=O)c21` [9e, 2-Benzyl-4-(4-fluorobenzoyl)-9-methyl-3-phenyl-2,9-dihydro-1H-pyrido[3,4-b]indol-1-one] here?
A: The cytotoxicity at 25 µM was 7.54 ± 0.71%.

Q: And the cytotoxicity at 25 µM [2, 7]?
A: The cytotoxicity at 25 µM was 2 ± 0.52%.

Q: What about the cytotoxicity at 25 µM [3] of the same compound?
A: Its cytotoxicity at 25 µM is 32.2 ± 4.11%.

Q: Which cytotoxicity at 25 µM [1, 6] does the source give for `CCCCn1c(-c2ccccc2)c(C(=O)c2ccc(F)cc2)c2c3ccccc3n(C)c2c1=O` [11e, 2-Butyl-4-(4-fluorobenzoyl)-9-methyl-3-phenyl-2,9-dihydro-1H-pyrido[3,4-b]indol-1-one] here?
A: The cytotoxicity at 25 µM was 31.8 ± 1.8%.

Q: `Cn1c2ccccc2c2c(C(=O)c3ccc(C(F)(F)F)cc3)c(-c3ccccc3)n(Cc3ccccc3)c(=O)c21` [9d, 2-Benzyl-9-methyl-3-phenyl-4-(4-(trifluoromethyl)benzoyl)-2,9-dihydro-1H-pyrido[3,4-b]indol-1-one] was tested. Which cytotoxicity at 25 µM [1, 6] did it give?
A: Its cytotoxicity at 25 µM is 11.3 ± 0.53%.

Q: And the cytotoxicity at 25 µM [2, 7]?
A: Its cytotoxicity at 25 µM is 14.2 ± 1.03%.

Q: And the cytotoxicity at 25 µM [3]?
A: The cytotoxicity at 25 µM was 15.5 ± 2.15%.

Q: How did the cytotoxicity at 25 µM [1, 6] turn out when `Cn1c2ccccc2c2c(C(=O)c3ccccc3)c(-c3ccccc3)n(-c3nc4ccccc4s3)c(=O)c21` [12a, 2-(Benzo[d]thiazol-2-yl)-4-benzoyl-9-methyl-3-phenyl-2,9-dihydro-1H-pyrido[3,4-b]indol-1-one] was run?
A: Its cytotoxicity at 25 µM is 26.9 ± 2.6%.

Q: `CCCCn1c(-c2ccccc2)c(C(=O)c2ccc(C)cc2)c2c3ccccc3n(C)c2c1=O` [11c, 2-Butyl-9-methyl-4-(4-methylbenzoyl)-3-phenyl-2,9-dihydro-1H-pyrido[3,4-b]indol-1-one] was tested. Which cytotoxicity at 25 µM [1, 6] did it give?
A: Its cytotoxicity at 25 µM is 31.2 ± 1.6%.

Source: paper PMC12461553 (RSC Advances, 2025)
